Measurements taken from paper PMC5760799 (Journal of Pharmaceutical Analysis, 2011).
Ends that are not written are not given here.

Tests used:
[1] = Pharmacokinetic study of PSN-1 in rats after intravenous administration; assay type: in vivo; conditions: male, Wister, rat, plasma, 3 mg/kg
Outline: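 Six male Wister rats (220–250 g), fasted overnight, received a single iv dose of 3.0 mg/kg. About 0.5 mL of blood was drawn from the ocular vein from 0 to 8 h, with time points split between two groups of three rats. Blood was heparinised, spun at 890g for 10 min and plasma held at –20 °C. Plasma was then precipitated with acetonitrile/0.2% formic acid with thymopentin IS and run by UPLC-MS/MS (SRM). Non-compartmental analysis; mean±SD.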

[2] = Stability of PSN-1 in rat plasma; assay type: in vitro ADME; conditions: UPLC-MS/MS, n=6

FLSLIPHIVSGVASIAKHF-NH2 [PSN-1]
AUC(0-inf) [1]: 1760 ± 404 ng·h/mL
AUC(0-t) [1]: 1660 ± 356 ng·h/mL
Cmax [1]: 1290 ± 340 ng/mL
Tmax [1]: 1.02 min
Vd [1]: 5.23 ± 0.84 L/kg
clearance [1]: 29.7 mL/min/kg
half-life [1]: 2.08 ± 0.31 h
Accuracy (RE) ([2]; long term, −20 °C for 10 days, added 0.05 μg/mL): −4.9%
Accuracy (RE) ([2]; long term, −20 °C for 10 days, added 0.2 μg/mL): −10.1%
Accuracy (RE) ([2]; long term, −20 °C for 10 days, added 1.6 μg/mL): −1.8%
Accuracy (RE) ([2]; short term, room temperature for 4 h before processing, added 0.05 μg/mL): 5.2%
Accuracy (RE) ([2]; short term, room temperature for 4 h before processing, added 0.2 μg/mL): −5.5%
Accuracy (RE) ([2]; short term, room temperature for 4 h before processing, added 1.6 μg/mL): −5.3%
Accuracy (RE) ([2]; three freeze–thaw cycles (−20 to 25 °C), added 0.05 μg/mL): −0.8%
Accuracy (RE) ([2]; three freeze–thaw cycles (−20 to 25 °C), added 0.2 μg/mL): 3.4%
Accuracy (RE) ([2]; three freeze–thaw cycles (−20 to 25 °C), added 1.6 μg/mL): −1.3%
